# TNAP inh hiacc – inhibitors of human TNAP at high phosphate acceptor concentration; P05186; purified TNAP, CDP-star luminescence, 1 M DEA; inhibition, % at 20 µM; actives 0.03% (n = 200,000); AID 1135;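 active = over 50% inhibition of tissue-nonspecific alkaline phosphatase at 20 µM in the single-dose screen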
# Target sequence (P05186 whole entry, looked up): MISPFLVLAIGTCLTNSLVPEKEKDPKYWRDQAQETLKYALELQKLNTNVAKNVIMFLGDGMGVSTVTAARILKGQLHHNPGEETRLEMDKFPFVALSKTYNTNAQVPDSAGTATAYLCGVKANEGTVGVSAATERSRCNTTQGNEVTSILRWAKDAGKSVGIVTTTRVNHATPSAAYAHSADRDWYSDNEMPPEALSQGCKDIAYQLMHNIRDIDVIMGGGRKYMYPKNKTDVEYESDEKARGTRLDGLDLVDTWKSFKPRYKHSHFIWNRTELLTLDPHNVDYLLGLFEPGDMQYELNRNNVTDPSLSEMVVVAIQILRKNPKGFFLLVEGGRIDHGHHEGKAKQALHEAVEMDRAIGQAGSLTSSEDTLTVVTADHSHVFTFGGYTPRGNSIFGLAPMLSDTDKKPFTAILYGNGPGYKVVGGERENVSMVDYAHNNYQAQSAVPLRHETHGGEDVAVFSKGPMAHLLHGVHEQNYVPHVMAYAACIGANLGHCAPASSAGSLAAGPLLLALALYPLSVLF
# L major viab – inhibitors of Leishmania major promastigote growth. AID 1063. Leishmania major promastigotes, resazurin fluorescence viability. inhibition, % at 10 µM. actives 9% (n = 200,000); in the data active = inhibition above about 50%;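 note: promastigotes grown with compound for 44 hours at 28 °C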
# HCT116 bCat-KO – beta-catenin-lacking colon tumor cell growth suppression. actives 1.5% (n = 140,000). HCT116 beta-catenin knockout viability, CellTiter-Glo, 60 h; active compounds read low. viability, % at 10 µM. AID 818;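 active = viability at or under a set limit, the compound median less 4 SD, cut at about 6% in these data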
# TNAP act hi DEA – increases human TNAP activity under high phosphate acceptor concentration; P05186; purified TNAP, CDP-star luminescence, 1 M DEA, 30 min; active compounds read high; 0 = EDTA background, 1 = DMSO-only activity; activation factor at 20 µM; 200,000 tested, under 10 active;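 active = activation factor at least 2 at 20 µM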
#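 Test system – human TNAP · Doses – 20 µM single point · Incubation – 30 min, room temperature · Signal – luminescent substrate turnover signal · Read-out basis – activation factor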
# PTEN del growth – suppresses growth of cells with PTEN deletion; HCT116 PTEN-null viability, CellTiter-Glo, 60 h; active compounds read low; actives 1.2% (n = 140,000); viability, % at 10 µM; AID 827;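 active = viability at or below a set limit, 4 SD under the median of all tested compounds, cut at about 3.7% in these data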;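 note: PTEN knockout HCT116 line with beta catenin targeted HCT116 as companion control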
# TNAP inh no acc – inhibitors of human TNAP without phosphate acceptor; P05186; purified TNAP, CDP-star luminescence, 30 min; inhibition, % at 20 µM; actives 0.26% (n = 200,000);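 active = tissue-nonspecific alkaline phosphatase inhibition above about 50% at 20 µM in the single-dose screen, limit read from the data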
# Hits are given with their value; i = inactive; nt = no result given. A selection: hits, their analogues and other compounds. The true share with any hit is near 9.6%.
SMILES,TNAP inh hiacc,L major viab,HCT116 bCat-KO,TNAP act hi DEA,PTEN del growth,TNAP inh no acc
O=C1ON=C(c2ccccc2)/C1=C/c1ccc(-c2ccccc2[N+](=O)[O-])o1,i,100,i,i,i,i
Cc1cccc(N2CCN(C(c3ccncc3)c3nnnn3C(C)(C)C)CC2)c1C (stereo unspecified),i,87,nt,i,nt,i
CCSc1nnc2nc3[nH]c4c(C)cccc4c3nn12,i,i,nt,i,nt,i
CCOC(=O)C1(CCOc2ccccc2)CCN(Cc2ccc(-n3cccn3)cc2)CC1,i,90,nt,i,nt,i
CCn1c(SCC(=O)Nc2ccc3c(c2)c2ccccc2n3CC)nnc1-c1cnccn1,i,98.7,i,i,i,i
Cc1nn(C)c(=O)n1N(C)c1ncc(C(F)(F)F)cc1Cl,i,i,nt,i,nt,i
CC(C)[C@H](NC(=O)c1ccccc1)C(=O)OCC(=O)NCc1ccc(F)cc1,i,i,nt,i,nt,i
COc1ccccc1CNc1cc(CSc2ccc(Cl)cc2)nc(C)n1,i,57.4,i,i,i,i
CN(C)CCCNC(=O)c1ccc(-c2nc(-c3ccc(Cl)cc3)cs2)cc1,i,100.5,1.3,i,1.5,i
CC1CCN(c2ccc(C(=O)Nc3ccc4c(c3)OCO4)cc2[N+](=O)[O-])CC1,i,97.7,i,i,i,i
Cc1c(Cl)cccc1NC(=O)CSC(N)=O,i,i,nt,i,nt,i
CCC(C)C(NC(=O)c1ccccc1NC(=O)c1ccco1)C(=O)NNC(=O)c1ccc(OC)cc1 (stereo unspecified),i,i,i,i,i,i
Cc1ccccc1NC(=O)c1cccc(OCc2c(C)noc2C)c1,i,59,i,i,i,i
COc1ccc(OCC(=O)Nc2ccc(N3CCN(C(=O)c4ccccc4C)CC3)cc2)cc1,i,i,nt,i,nt,i
O=C(O)CCSc1nnc(COc2cccc3ccccc23)n1-c1cccc(Cl)c1,i,i,nt,i,nt,i
Cc1ccc(/C=N/Nc2ccnc3cc(Cl)ccc23)c(C)c1,i,100,1.3,i,1.6,i
CCN1C(=O)/C(=C/c2ccc(C)o2)N(C)C1=S,i,i,i,i,i,i
CCCC(=O)Nc1cccc(-c2cn3cccnc3n2)c1,i,90.5,nt,i,nt,i
Cc1ccc(C)c(N2C(=O)c3ccc(C(=O)OCC(=O)c4c(N)n(C)c(=O)n(C)c4=O)cc3C2=O)c1,i,51,i,i,i,i
O=C(CN1CCCC1)Nc1ccc([N+](=O)[O-])cc1,i,i,nt,i,nt,i
FC(F)(F)c1nnc(-c2ccccc2)nc1N1CCCC1,i,i,nt,i,nt,i
CC1CCN(CCCOc2ccc(OCc3ccccc3)cc2)CC1,i,100,i,i,i,i
Cc1cc(C)n(-c2ncnc3ccccc23)n1,i,i,nt,i,nt,i
O=C(Cc1cccs1)N/N=C/C(Cl)=C/c1ccccc1,i,i,nt,i,nt,i
COc1ccc2c(c1)CCCC21NC(=O)N(CC(=O)NC(=O)NCc2ccccc2)C1=O (stereo unspecified),i,i,nt,i,nt,i
SMILES,TNAP inh hiacc,L major viab,HCT116 bCat-KO,TNAP act hi DEA,PTEN del growth,TNAP inh no acc
Cc1cccc(OCC(=O)Nc2ccc(N3CCN(C(=O)c4ccco4)CC3)cc2)c1,i,i,i,i,i,i
CCN(CC)S(=O)(=O)c1ccc(N2CCOCC2)c(NC(=O)COc2ccccc2C#N)c1,i,i,nt,i,nt,i
COc1cccc(C2C(C(=O)Nc3nc4ccccc4s3)=C(C)NC3=C2C(=O)CC(C)(C)C3)c1OC (stereo unspecified),i,58,i,i,i,i
Cc1cc(C)c(S(=O)(=O)N2CCN(c3ccc([N+](=O)[O-])c(-n4nc(C)cc4C)c3)CC2)c(C)c1,i,59.1,i,i,i,i
O=C(NC1CCCCC1)C1c2ccccc2C(=O)N1Cc1ccc2c(c1)OCO2 (stereo unspecified),i,i,nt,i,nt,i
CCCCCCNc1nc(-c2ccc(OC)cc2)c(CCC(=O)O)s1,i,i,i,i,i,i
CCCCNC(=O)CC(C(=O)N1CCc2ccccc21)n1ccnc1 (stereo unspecified),i,88,i,i,i,i
CCC(C)N1C(=O)CN(C2CCCCCC2)C(=O)C1c1ccccc1F (stereo unspecified),i,i,nt,i,nt,i
COc1ccc(-n2c(-c3ccc(Br)cc3)c[n+]3c2CCc2ccccc2-3)cc1,i,100,i,i,i,i
